Two molecules from ChEMBL document CHEMBL6134766, “Design, synthesis, and evaluation of benzhydrylpiperazine-based novel dual COX-2/5-LOX inhibitors with anti-inflammatory and anti-cancer activity” (RSC Med Chem, 2025) can be followed below.

By IC50 is commonly meant the concentration at which inhibition is half-maximal.

The target in series [1] is T1, Polyunsaturated fatty acid 5-lipoxygenase (Homo sapiens, UniProt P09917).
T1 sequence (P09917 whole entry): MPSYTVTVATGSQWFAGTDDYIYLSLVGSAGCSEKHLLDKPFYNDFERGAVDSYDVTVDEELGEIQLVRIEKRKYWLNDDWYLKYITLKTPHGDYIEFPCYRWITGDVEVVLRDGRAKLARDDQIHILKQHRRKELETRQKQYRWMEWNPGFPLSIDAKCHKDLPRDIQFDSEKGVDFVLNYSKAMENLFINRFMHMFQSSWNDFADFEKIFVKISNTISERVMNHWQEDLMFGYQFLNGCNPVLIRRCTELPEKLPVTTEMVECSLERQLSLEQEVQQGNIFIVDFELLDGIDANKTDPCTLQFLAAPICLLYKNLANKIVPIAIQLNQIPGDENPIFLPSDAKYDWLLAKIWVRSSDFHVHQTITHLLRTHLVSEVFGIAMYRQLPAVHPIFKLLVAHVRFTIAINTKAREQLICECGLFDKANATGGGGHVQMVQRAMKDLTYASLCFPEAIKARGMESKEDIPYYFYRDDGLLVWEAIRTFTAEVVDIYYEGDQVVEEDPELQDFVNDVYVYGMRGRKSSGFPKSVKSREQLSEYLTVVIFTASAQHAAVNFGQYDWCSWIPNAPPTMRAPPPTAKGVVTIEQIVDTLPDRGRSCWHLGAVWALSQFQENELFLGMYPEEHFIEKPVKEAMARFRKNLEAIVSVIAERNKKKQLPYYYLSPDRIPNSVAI
In words: Inhibition of 5-LOX (unknown origin) using arachidonic acid as substrate preincubated for 5 mins followed by substrate addition measured after 10 mins by spectrophotometry.

Series [2] relates to Rattus norvegicus. In words: Anti-inflammatory activity in carrageenan-induced paw edema Wistar rat model assessed as swelling thickness of paw at 5 mg/kg, po measured immediately by digital vernier caliper (reference value: 3.48 +/- 0.21 millimeter). The format is functional. (Carrageenan injected into the paw causes an acute inflammation.)
Series [3] concerns Rattus norvegicus. As to the kind of experiment: Anti-inflammatory activity in carrageenan-induced paw edema Wistar rat model assessed as swelling thickness of paw at 10 mg/kg, po measured immediately by digital vernier caliper (reference value: 3.48 +/- 0.21 millimeter). The series is classed as functional.
Series [4] has as its system Rattus norvegicus. In words: Anti-inflammatory activity in carrageenan-induced paw edema Wistar rat model assessed as swelling thickness of paw at 10 mg/kg, po measured after 1 hr by digital vernier caliper (reference value: 8.47 +/- 0.25 millimeter). The series is classed as functional.
For series [5], the system named is Rattus norvegicus. As to the kind of experiment: Anti-inflammatory activity in carrageenan-induced paw edema Wistar rat model assessed as swelling thickness of paw at 20 mg/kg, po measured after 3 hrs by digital vernier caliper (reference value: 8.56 +/- 0.45 millimeter). The series is classed as functional.
Series [6] deals with Rattus norvegicus. As to the kind of experiment: Anti-inflammatory activity in carrageenan-induced paw edema Wistar rat model assessed as swelling thickness of paw at 20 mg/kg, po measured after 4 hrs by digital vernier caliper (reference value: 8.36 +/- 0.78 millimeter). The series is classed as functional.
For series [7], the system named is Rattus norvegicus. In words: Anti-inflammatory activity in carrageenan-induced paw edema Wistar rat model assessed as inhibition of PGE2 level administered orally measured for 6 hrs by ELISA. The settings on record: dose 5-20 mg/kg, route po. The format is functional, organism-based. The gist of the method: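 Paw tissue taken from carrageenan-edema rats dosed orally at 5, 10 or 20 mg kg−1. Tissue rinsed in PBS pH 7.4, minced, homogenized, filtered and centrifuged at 2000 rpm for 20 min at 4 °C. Supernatant assayed by ELISA for PGE2, IL-6, TNF-α and IL-10. Data as mean ± SD.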

Series [8] is described as follows: Toxicity in fasting Wistar rat assessed as ulcer score at 5 mg/kg, po via gavage treated for 3 days consecutively by H and E staining based analysis (reference value: 0). The series is classed as organism-based. The settings on record: in vivo, 72 h, time 3 day. The gist of the method: (§1)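 Fasted rats, n = 6/group, gavaged once daily for 3 days in 0.3% Na CMC (vehicle control 0.3% CMC); killed under anaesthesia 6 h after day-3 dose; stomachs saline-washed, mucosa examined with hand lens; ulcer score, index and % ulceration by reported scoring; some stomachs formalin-fixed, H&E stained.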

A short description of series [9]: Toxicity in fasting Wistar rat assessed as ulcer index at 10 mg/kg, po via gavage treated for 3 days consecutively by H and E staining based analysis (reference value: 0). The format is organism-based. The settings on record: in vivo, 72 h, time 3 day. In outline:
as §1

Series [10] can be described thus: Toxicity in fasting Wistar rat assessed as ulcer index at 20 mg/kg, po via gavage treated for 3 days consecutively by H and E staining based analysis (reference value: 0). The series is classed as organism-based. The settings on record: in vivo, 72 h, time 3 day. In outline:
as §1

Series [11] in a line: Toxicity in fasting Wistar rat assessed as ulceration at 10 mg/kg, po via gavage treated for 3 days consecutively by H and E staining based analysis (reference value: 0 %). The format is organism-based. The settings on record: in vivo, 72 h, time 3 day. The gist of the method:
as §1

The next series has as its system Gastric mucosa. In words: Antioxidant activity in gastric mucosal tissue in Wistar rat assessed as increase in SOD level at 20 mg/kg, po. The format is functional, organism-based. In outline: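 Gastric tissue from fasted rats (dosed orally once daily for 3 days in 0.3% Na CMC) homogenized in cold PBS pH 7.4, centrifuged 1000 rpm, 10 min, 4 °C; protein by Bradford; SOD measured in supernatant per reported procedure.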

Series [12] deals with Rattus norvegicus. As to the kind of experiment: Anti-inflammatory activity in Wistar rat assessed as reduction in ADP/collagen-induced platelet aggregation at 20 mg/kg, po. The format is functional, organism-based. In outline: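 Platelet-rich plasma from treated rats (n = 6/group) adjusted to 4 × 10^8 platelets per ml in Tyrode's buffer. Absorbance read at 570 nm, then aggregation induced with ADP plus 5 μg ml−1 collagen. Plates incubated 5 min at 37 °C with shaking and absorbance re-read at 570 nm. Percent aggregation derived from the absorbance change.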

Series [13] relates to Rattus norvegicus. As to the kind of experiment: Cardio-protective activity in ISO-treated Wistar rat assessed as decrease in serum CK-MB level at 20 mg/kg, po. The format is functional, organism-based. The gist of the method: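 Rats (n = 6/group) given ISO 100 mg kg−1 s.c., then oral test compound in 0.3% CMC; vehicle controls. Retro-orbital blood, serum separated at 4000 rpm, 4 °C, 10 min; LDH and CK-MB by commercial kits; mean ± SD.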

Series [14] concerns Drosophila. As to the kind of experiment: Toxicity in wild-type Drosophila assessed as eclosion rate at 50 uM, po via food to female and male flies and measured in F1 generation flies after 15 days. The series is classed as organism-based. The settings on record: in vivo, 360 h, time 15 day. In outline: (§2)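 Ten virgin female and male Oregon R+ flies crossed on food containing compound (1, 10, 50, 100 or 200 μM), held at 24 ± 1 °C; F1 generation followed 15 days; percent eclosion versus untreated controls; Dunnett's multiple comparisons.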

In series [15] the test system is Drosophila. As to the kind of experiment: Anti-cancer activity in Drosophila harboring UAS-Ras V12 mutant assessed as improvement in larval development to pupal transition at 10 to 50 uM, po. The series is classed as functional, organism-based. The settings on record: dose 10-50 µM. In outline:
(§3)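 UAS-RasV12 glial glioblastoma model (repo-GAL4/UAS-RasV12) in Drosophila, with Oregon R+ wild-type flies as control. Flies reared at 24 ± 1 °C on standard corn food containing compound at 10 or 50 μM. Percent of animals at each developmental stage (third instar larva, pupa) scored. Significance by Tukey's multiple comparisons test.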

Series [16] relates to Drosophila. In words: Anti-cancer activity in Drosophila harboring UAS-Ras V12 mutant assessed as improvement in third instar larval survivability at 10 to 50 uM, po. The series is classed as functional, organism-based. The settings on record: dose 10-50 µM. The gist of the method: as §3
For series [17], the system named is Drosophila. In words: Anti-cancer activity in Drosophila harboring UAS-Ras V12 mutant assessed as improvement in early pupal survivability at 10 to 50 uM, po. The series is classed as functional, organism-based. The settings on record: dose 10-50 µM. In outline: as §3
Series [18] deals with Drosophila. In words: Toxicity in wild-type Drosophila assessed as reduction in eclosion rate at 100 uM, po via food to female and male flies and measured in F1 generation flies after 15 days. The series is classed as organism-based. The arrangement: scale not given: the % may be the effect or the level left. The settings on record: in vivo, 360 h, time 15 day. The gist of the method: as §2

Activity calls are given as the source filed them. The rule behind the calls is not given here.

Regarding `Clc1ccc(-c2nnc(CN3CCN(C(c4ccccc4)c4ccc(Cl)cc4)CC3)o2)cc1` (stereo not drawn), the IC50 in [1] amounted to 7.87 µM. The Activity in the series with Rattus norvegicus [2] amounted to 3.51 mm; in the series on Rattus norvegicus [3], 3.21 mm; in the series on Rattus norvegicus [4], 5.15 mm; with Rattus norvegicus [5], 3.41 mm; with Rattus norvegicus [6], 3.22 mm; in series [8], 0. Also, the Activity in series [11] is on record as 1.38%; with Drosophila [14] it was over 70%; in the series with Drosophila [18] it was 41%. For the same molecule, the inhibition entry in the series on Rattus norvegicus [7] was “Dose-dependent-effect”. In addition, the UI came out at 2.083 in series [9] and 1.875 in series [10]. Further, the outcome in the series on Gastric mucosa, in the series with Rattus norvegicus [12], in the series with Rattus norvegicus [13], with Drosophila [15], in the series with Drosophila [16] and in the series on Drosophila [17] was Active.

With `O=[N+]([O-])c1ccc(-c2nnc(CN3CCN(C(c4ccccc4)c4ccc(Cl)cc4)CC3)o2)cc1` (stereo not drawn), it took 9.16 µM to reach half-maximal inhibition in series [1] (IC50). Further, the Activity was determined as 3.59 mm with Rattus norvegicus [2]; 3.44 mm in the series with Rattus norvegicus [3]; 5.32 mm with Rattus norvegicus [4]; 4.54 mm in the series with Rattus norvegicus [5]; 4.32 mm with Rattus norvegicus [6]; 0.01 in series [8]. Further, the Activity in series [11] turned out to be 4.85%. The inhibition result in the series with Rattus norvegicus [7] is “Dose-dependent-effect”. Moreover, the UI in [9] was 3.125; in [10], 9.37. In addition, the result in the series with Gastric mucosa, in the series with Rattus norvegicus [12] and in the series with Rattus norvegicus [13] was Active.
